These results are taken from ChEMBL document CHEMBL1155054, “Synthesis, biological evaluation and molecular modelling of N-heterocyclic dipeptide aldehydes as selective calpain inhibitors” (Bioorg Med Chem, 2008).

A short description of test [1]: Inhibition of ovine CAPN1. Also on record: species or system Ovis aries. Put shortly:
(§1)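 o-CAPN1 or o-CAPN2 partially purified from sheep lung by hydrophobic and ion-exchange chromatography, diluted in 20 mM MOPS, 2 mM EGTA, 2 mM EDTA, 0.5% β-mercaptoethanol pH 7.5. Substrate 0.0005% BODIPY-FL casein in 10 mM CaCl2; inhibitor in DMSO (2% total).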

Test [2] is described as follows: Inhibition of ovine CAPN2. Also on record: species or system Ovis aries. Put shortly:
as §1

For test [3], the target named is T1, Calpain-1 catalytic subunit (Sus scrofa, UniProt P35750).
T1 sequence (P35750 whole entry): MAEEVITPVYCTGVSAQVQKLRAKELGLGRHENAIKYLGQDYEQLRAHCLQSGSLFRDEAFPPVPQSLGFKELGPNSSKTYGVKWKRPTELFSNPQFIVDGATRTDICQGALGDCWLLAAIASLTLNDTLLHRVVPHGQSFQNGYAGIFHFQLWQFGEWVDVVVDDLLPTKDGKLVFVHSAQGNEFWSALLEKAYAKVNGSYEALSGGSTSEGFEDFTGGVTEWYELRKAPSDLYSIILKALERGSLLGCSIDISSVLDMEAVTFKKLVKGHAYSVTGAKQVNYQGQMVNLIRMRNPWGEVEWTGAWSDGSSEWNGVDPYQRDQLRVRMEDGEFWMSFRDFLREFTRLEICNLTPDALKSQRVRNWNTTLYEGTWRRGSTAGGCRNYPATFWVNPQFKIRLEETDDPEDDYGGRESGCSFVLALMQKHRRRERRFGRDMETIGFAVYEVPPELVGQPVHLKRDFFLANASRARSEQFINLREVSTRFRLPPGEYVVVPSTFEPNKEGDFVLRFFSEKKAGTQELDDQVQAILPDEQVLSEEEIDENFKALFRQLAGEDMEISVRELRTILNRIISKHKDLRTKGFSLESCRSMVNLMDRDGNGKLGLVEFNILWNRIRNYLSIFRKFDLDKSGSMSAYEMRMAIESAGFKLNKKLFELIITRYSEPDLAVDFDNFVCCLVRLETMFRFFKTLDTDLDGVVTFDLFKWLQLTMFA

The target of test [4] is T2, Calpain-2 catalytic subunit (Sus scrofa, UniProt P43367).
T2 sequence (P43367 whole entry): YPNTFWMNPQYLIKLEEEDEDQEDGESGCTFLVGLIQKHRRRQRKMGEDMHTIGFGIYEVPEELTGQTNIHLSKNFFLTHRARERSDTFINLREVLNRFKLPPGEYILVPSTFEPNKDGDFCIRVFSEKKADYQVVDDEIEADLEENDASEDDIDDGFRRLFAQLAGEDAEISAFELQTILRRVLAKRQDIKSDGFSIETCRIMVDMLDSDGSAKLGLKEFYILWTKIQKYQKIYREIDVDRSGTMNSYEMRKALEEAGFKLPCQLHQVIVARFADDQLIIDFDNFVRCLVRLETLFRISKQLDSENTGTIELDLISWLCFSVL
Kind of test: Inhibition of pig CAPN2.

The next test deals with Lens of camera-type eye. In words: Protection against calcium-induced cataract in ovine lens assessed as reduction in loss of transparency at 10 uM after 44 hrs relative to control. The class given is functional, tissue-based. The settings on record: Ovis aries.
In test [5] the target is T3, Calpain-2 catalytic subunit (Homo sapiens, UniProt P17655).
T3 sequence (P17655 whole entry): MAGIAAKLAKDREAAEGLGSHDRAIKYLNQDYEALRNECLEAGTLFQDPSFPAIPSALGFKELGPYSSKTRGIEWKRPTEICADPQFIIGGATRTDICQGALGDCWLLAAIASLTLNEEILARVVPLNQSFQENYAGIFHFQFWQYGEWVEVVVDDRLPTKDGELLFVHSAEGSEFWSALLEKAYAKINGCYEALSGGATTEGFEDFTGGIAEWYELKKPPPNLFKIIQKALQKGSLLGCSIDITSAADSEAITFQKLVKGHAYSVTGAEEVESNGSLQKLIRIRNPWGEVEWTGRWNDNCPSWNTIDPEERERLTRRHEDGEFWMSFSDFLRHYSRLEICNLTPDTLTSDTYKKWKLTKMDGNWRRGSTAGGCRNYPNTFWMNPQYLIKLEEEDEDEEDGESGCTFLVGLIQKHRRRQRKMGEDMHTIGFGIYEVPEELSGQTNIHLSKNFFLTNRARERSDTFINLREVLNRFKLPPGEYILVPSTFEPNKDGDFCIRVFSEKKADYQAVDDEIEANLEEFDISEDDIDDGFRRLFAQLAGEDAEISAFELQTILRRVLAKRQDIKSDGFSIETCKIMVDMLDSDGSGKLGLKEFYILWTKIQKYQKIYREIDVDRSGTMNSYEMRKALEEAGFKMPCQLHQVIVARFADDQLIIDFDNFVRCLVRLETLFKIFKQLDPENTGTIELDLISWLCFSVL
Kind of test: Inhibition of human CAPN2.

Activity calls are given as the source filed them. The calls are words filed in the database; no cut-off is given here. Residues, ends and D or L forms follow the SMILES beside them. *: point of attachment. Cbz = O=C(OCc1ccccc1)*

For the compound `CC(C)C[C@@H](C=O)NC(=O)[C@@H](NC(=O)c1cc(C=O)c[nH]1)C(C)C`, the values for the IC50 in test [1] and in test [2] were 0.53 µM and 0.1 µM, respectively.
Taken in the same sequence, the figures for `CC(C)C[C@@H](C=O)NC(=O)[C@@H](NC(=O)c1ccc[nH]1)C(C)C` were 0.65 µM and 0.315 µM.
As to `CC(C)C[C@@H](C=O)NC(=O)[C@@H](NS(=O)(=O)c1ccc(F)cc1)C(C)C`, the IC50 in test [3] was 0.0075 µM; in test [4] it was 0.078 µM.
In the case of `CC(C)C[C@@H](C=O)NC(=O)[C@@H](NC(=O)c1ccc(C=O)[nH]1)C(C)C`, the IC50 in test [1] turned out to be 0.29 µM; in test [2], 0.025 µM. In addition, the outcome in the test on Lens of camera-type eye was Active.
For `CC(C)C[C@@H](C=O)NC(=O)[C@@H](NC(=O)c1ccc(C=O)o1)C(C)C`, the IC50 came out at 0.96 µM in test [1] and 0.1 µM in test [2].
Taken in the same sequence, the figures for `CC(C)C[C@@H](C=O)NC(=O)[C@@H](NC(=O)c1ccco1)C(C)C` were 0.79 µM and 0.135 µM.
Compound `CC(C)[C@H](NC(=O)OCc1ccccc1)C(=O)N[C@H](C=O)Cc1ccccc1` (Cbz-Val-Phe-aldehyde) displayed an IC50 in test [5] of 0.35 µM.
As for `CC(C)C[C@@H](C=O)NC(=O)[C@@H](NC(=O)c1ccc(C=O)s1)C(C)C`, the IC50 in test [1] was 0.44 µM; in test [2], 0.085 µM.
Taken in the same sequence, the figures for `CC(C)C[C@@H](C=O)NC(=O)[C@@H](NC(=O)c1cccs1)C(C)C` were 0.68 µM and 0.1 µM.
Taken in the same sequence, the figures for `CC(C)C[C@@H](C=O)NC(=O)[C@@H](NC(=O)c1ccc(C=O)n1C)C(C)C` were 0.15 µM and 0.15 µM.
Taken in the same sequence, the figures for `COC(=O)c1ccc(C(=O)N[C@H](C(=O)N[C@H](C=O)CC(C)C)C(C)C)[nH]1` were 0.29 µM and 0.14 µM.
`Cc1ccc(C(=O)N[C@H](C(=O)N[C@H](C=O)CC(C)C)C(C)C)[nH]1`: the IC50 is 0.34 µM in test [1] and 0.11 µM in test [2].
